Some results are limits rather than exact numbers.

The species named for assay [1] is Rattus norvegicus. The assay can be described thus: Ratio of the concentrations of the test compound and dequalinium that cause 50% inhibition, as determined in the same experiment was reported. (number of neurons tested, n=4). The assay is classed as functional. An outline of the steps: (§1)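 AHP inhibition recorded in cultured rat sympathetic neurones. Each compound was applied at two to four concentrations on at least three cells, generally not above 10–30 μM.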

Assay [2] is filed under the species Rattus norvegicus. As to the kind of experiment: Ability to inhibit after-hyperpolarization (AHP) in cultured rat sympathetic neurons. (number of neurons tested, n=4). As to conditions: Sympathetic neuron. The assay is classed as functional. In outline: (§2)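 SK(Ca) block judged from inhibition of the after-hyperpolarization in cultured rat sympathetic neurones. Each compound was tested at two to four concentrations on at least three cells. Test concentrations above 10–30 μM were generally avoided. The time course of block onset was also noted.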

For assay [3], the species on record is Rattus norvegicus. The assay can be described thus: Ratio of the concentrations of the test compound and dequalinium that cause 50% inhibition, as determined in the same experiment was reported. (number of neurons tested, n=18). The assay is classed as functional. In outline:
as §1

For assay [4], the species on record is Rattus norvegicus. As to the kind of experiment: Ability to inhibit after-hyperpolarization (AHP) in cultured rat sympathetic neurons. (number of neurons tested, n=18). It counts as functional. As to conditions: Sympathetic neuron. An outline of the steps: as §2
Assay [5] is filed under the species Rattus norvegicus. As to the kind of experiment: Ratio of the concentrations of the test compound and dequalinium that cause 50% inhibition, as determined in the same experiment was reported. (number of neurons tested, n=6). It counts as functional. An outline of the steps: as §1
For assay [6], the species on record is Rattus norvegicus. As to the kind of experiment: Ability to inhibit after-hyperpolarization (AHP) in cultured rat sympathetic neurons. (number of neurons tested, n=6). It counts as functional. As to conditions: Sympathetic neuron. An outline of the steps:
as §2

The species entered for assay [7] is Rattus norvegicus. The assay can be described thus: Ratio of the concentrations of the test compound and dequalinium that cause 50% inhibition, as determined in the same experiment was reported. (number of neurons tested, n=3). The assay is classed as functional. In outline: as §1
The species entered for assay [8] is Rattus norvegicus. The assay can be described thus: Ratio of the concentrations of the test compound and dequalinium that cause 50% inhibition, as determined in the same experiment was reported. (number of neurons tested, n=5). The assay is classed as functional. An outline of the steps: as §1
The species named for assay [9] is Rattus norvegicus. As to the kind of experiment: Ability to inhibit after-hyperpolarization (AHP) in cultured rat sympathetic neurons. (number of neurons tested, n=5). It counts as functional. Particulars: Sympathetic neuron. In outline: as §2
Assay [10] is filed under the species Rattus norvegicus. As to the kind of experiment: Ability to inhibit after-hyperpolarization (AHP) in cultured rat sympathetic neurons. (number of neurons tested, n=3). As to conditions: Sympathetic neuron. The assay is classed as functional. An outline of the steps: as §2
The species entered for assay [11] is Rattus norvegicus. As to the kind of experiment: cells. As to conditions: Sympathetic neuron.
The species entered for assay [12] is Rattus norvegicus. As to the kind of experiment: Ability to inhibit after-hyperpolarization (AHP) in cultured rat sympathetic neurons. (number of neurons tested, n=7). It counts as functional. Particulars: Sympathetic neuron. In outline: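 SK(Ca) block measured as inhibition of the after-hyperpolarization in cultured rat sympathetic neurones. Each compound was tested at two to four concentrations on at least three cells, generally not above 10–30 μM. Onset of block was also timed. The 50%-inhibitory concentration was determined.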

The species entered for assay [13] is Rattus norvegicus. As to the kind of experiment: Ratio of the concentrations of the test compound and dequalinium that cause 50% inhibition, as determined in the same experiment was reported. (number of neurons tested, n=7). The assay is classed as functional. In outline:
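AHP inhibition in cultured rat sympathetic neurones, with each compound at two to four concentrations on at least three cells. The equieffective molar ratio is the test compound's 50%-inhibitory concentration divided by that of dequalinium, both determined in the same experiment.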

In the case of `Nc1cc[n+](CCCC#CC#CCCC[n+]2ccc(N)cc2)cc1.O.O.[Cl-].[Cl-]`, the EMR in the assay listed under Rattus norvegicus [1] is recorded as 4.7.

As to `O=[N+]([O-])c1cc[n+]([O-])c(NCCCCCCCCCCNc2cc([N+](=O)[O-])cc[n+]2[O-])c1`, the IC50 (commonly the concentration at which inhibition is half-maximal) in the assay listed under Rattus norvegicus [2] is greater than 30 µM. Moreover, the EMR in the assay filed under Rattus norvegicus [1] was greater than 30.

Regarding `Cc1cc(N)c2ccccc2[n+]1CCCCCCCCCC[n+]1c(C)cc(N)c2ccccc21.[Cl-].[Cl-]` [DEQUALINIUM CHLORIDE], the EMR in the assay listed under Rattus norvegicus [3] is 1. Moreover, half-maximal inhibition in the assay listed under Rattus norvegicus [4] (IC50) was put at 0.74 µM.

As for `C[n+]1c(CCCCCCCCCCc2ccc3ccccc3[n+]2C)ccc2ccccc21`, the EMR in the assay filed under Rattus norvegicus [5] was determined as 130. In the assay listed under Rattus norvegicus [6], this compound yielded a 50% inhibitory concentration (IC50) of 72 µM.

`Cn1c[n+](CCCCCCCCCC[n+]2cn(C)c3ccccc32)c2ccccc21` registered an IC50 in the assay filed under Rattus norvegicus [2] of 16 µM. Besides, the EMR in the assay listed under Rattus norvegicus [1] was 77.

Consider `CCCC[n+]1c(C)cc(N)c2ccccc21`, for which, in the assay listed under Rattus norvegicus [7], the EMR came out at 12.

In the case of `Nc1c2c([n+](CCCCCCCCCC[n+]3c4c(c(N)c5ccccc53)CCCC4)c3ccccc13)CCCC2`, the EMR in the assay filed under Rattus norvegicus [8] was found to be 0.9. Moreover, the concentration for half-maximal inhibition (IC50) in the assay filed under Rattus norvegicus [9] was 1 µM.

In the case of `[Br-].[Br-].c1ccc2c(c1)ccc[n+]2CCCCCCCCCC[n+]1cccc2ccccc21`, the EMR in the assay filed under Rattus norvegicus [8] stood at 15. In addition, in the assay filed under Rattus norvegicus [9], half-maximal inhibition (IC50) was put at 21 µM.

Turning to `c1ccc2c[n+](CCCCCCCCCC[n+]3ccc4ccccc4c3)ccc2c1`, the EMR in the assay listed under Rattus norvegicus [8] is on record as 80. In the assay listed under Rattus norvegicus [9], the IC50 was found to be 25 µM.

Consider `COc1cc(CCCCCCCCCCc2cc(OC)c3ccccc3[n+]2C)[n+](C)c2ccccc12`, for which the EMR in the assay filed under Rattus norvegicus [7] stood at 27. In the assay listed under Rattus norvegicus [10], this compound showed a 50% inhibitory concentration (IC50) of 9.5 µM.

Regarding `Cc1cc(N)c2ccccc2[n+]1CCCC#CC#CCCC[n+]1c(C)cc(N)c2ccccc21`, the EMR in the assay filed under Rattus norvegicus [7] is on record as 2.4. The compound also registered an IC50 in the assay listed under Rattus norvegicus [10] of 1.6 µM.

`c1ccc2c(NCCCCCCCCCCNc3c4ccccc4nc4ccccc34)c3ccccc3nc2c1`: in the assay filed under Rattus norvegicus [7], the EMR worked out at 12.2. For the same compound, the IC50 in the assay listed under Rattus norvegicus [10] was determined as 6.7 µM.

`Nc1ccnc(NCCCCCCCCCCNc2cc(N)ccn2)c1`: the EMR in the assay filed under Rattus norvegicus [7] is 5. Besides, the IC50 in the assay filed under Rattus norvegicus [10] worked out at 5.5 µM.

On to `C[n+]1cccnc1NCCCCCCCCCCNc1nccc[n+]1C`, for which the EMR in the assay filed under Rattus norvegicus [8] is greater than 10. The compound further displayed a half-maximal inhibitory concentration (IC50) in the assay listed under Rattus norvegicus [9] greater than 10 µM.

On to `Cc1n(C)c2ccccc2[n+]1CCCCCCCCCC[n+]1c(C)n(C)c2ccccc21.O.O.[Cl-].[Cl-]`, for which the IC50 in the assay filed under Rattus norvegicus [2] was greater than 10 µM. Further, the EMR in the assay listed under Rattus norvegicus [1] was greater than 10.

For the compound `Nc1c2c(nc3ccccc13)CCCC2` [TACRINE], the midpoint of inhibition in the assay filed under Rattus norvegicus [11], the IC50, lay at 30 µM.

As to `Nc1cc[n+](CCCCCCCCCC[n+]2ccc(N)cc2)cc1`, the IC50 in the assay listed under Rattus norvegicus [12] stood at 35 µM. In addition, in the assay listed under Rattus norvegicus [13], the EMR was found to be 33.

On to `CCCCCCCCCC[n+]1c(C)cc(N)c2ccccc21`, for which, in the assay filed under Rattus norvegicus [7], the EMR came to 4.7. The compound also came in with a concentration for half-maximal inhibition (IC50) in the assay filed under Rattus norvegicus [10] of 5.5 µM.

As for `Brc1c[n+](CCCCCCCCCC[n+]2cc(Br)c3ccccc3c2)cc2ccccc12`, the EMR in the assay filed under Rattus norvegicus [8] came to 7.6. Also, in the assay filed under Rattus norvegicus [9], the IC50 amounted to 4.7 µM.

As to `CC[N+](CC)(CC)CCCCCCCCCC[n+]1c(C)cc(N)c2ccccc21.[I-].[I-]`, the EMR in the assay filed under Rattus norvegicus [7] came out at 17. For the same compound, the IC50 in the assay listed under Rattus norvegicus [10] was determined as 18 µM.

Take `C[n+]1c(CCCCCCCCCCCCc2ccc3ccccc3[n+]2C)ccc2ccccc21`: the IC50 in the assay listed under Rattus norvegicus [2] is 21 µM. The EMR in the assay listed under Rattus norvegicus [1] amounted to 33.

(Values after ChEMBL document CHEMBL1128238, “Synthesis and structure-activity relationships of dequalinium analogues as K+ channel blockers. Investigations on the role of the charged heterocycle” (J Med Chem, 1995).)
